From the M2OR odorant receptor database

Key:
Details in all cases: stereoisomer not certain
OR4A15 (Homo sapiens) = OR4A15 (Homo sapiens) (UniProt Q8NGL6)
In short: (§1)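 Each entry records the cell line, G-protein, co-transfected protein and tags used. Methods varied with the source, often transient luciferase assays in mammalian cell lines. A receptor–molecule pair is called responsive (active) if the original authors judged its signal statistically different from baseline and non-responsive (inactive) otherwise.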

OR4A16 (Homo sapiens) = OR4A16 (Homo sapiens) (UniProt Q8NH70)
In short: as §1

OR4A47 (Homo sapiens) = OR4A47 (Homo sapiens) (UniProt Q6IF82)
In short: as §1

OR4A5 (Homo sapiens) = OR4A5 (Homo sapiens) (UniProt Q8NH83)
In short: as §1

OR4A8 (Homo sapiens) = OR4A8 (Homo sapiens) (UniProt P0C604)
In short: as §1

OR4B1 (Homo sapiens) = OR4B1 (Homo sapiens) (UniProt Q8NGF8)
In short: as §1

OR4C11 (Homo sapiens) = OR4C11 (Homo sapiens) (UniProt Q6IEV9)
In short: as §1

OR4C12 (Homo sapiens) = OR4C12 (Homo sapiens) (UniProt Q96R67)
In short: as §1

OR4C13 (Homo sapiens) = OR4C13 (Homo sapiens) (UniProt Q8NGP0)
In short: as §1

OR4C15 (Homo sapiens) = OR4C15 (Homo sapiens) (UniProt Q8NGM1)
In short: as §1

Measured: odorant receptor agonist call

Chain of OR4C13 (Homo sapiens) (Q8NGP0 whole entry): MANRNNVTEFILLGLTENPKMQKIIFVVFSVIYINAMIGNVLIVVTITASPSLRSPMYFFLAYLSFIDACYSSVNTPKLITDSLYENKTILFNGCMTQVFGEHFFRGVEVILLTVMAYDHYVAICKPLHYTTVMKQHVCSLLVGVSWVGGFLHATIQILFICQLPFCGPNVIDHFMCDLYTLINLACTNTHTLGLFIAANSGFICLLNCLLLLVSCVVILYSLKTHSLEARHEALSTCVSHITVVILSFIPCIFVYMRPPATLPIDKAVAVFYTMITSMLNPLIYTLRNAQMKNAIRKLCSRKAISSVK
Chain of OR4A16 (Homo sapiens) (Q8NH70 whole entry): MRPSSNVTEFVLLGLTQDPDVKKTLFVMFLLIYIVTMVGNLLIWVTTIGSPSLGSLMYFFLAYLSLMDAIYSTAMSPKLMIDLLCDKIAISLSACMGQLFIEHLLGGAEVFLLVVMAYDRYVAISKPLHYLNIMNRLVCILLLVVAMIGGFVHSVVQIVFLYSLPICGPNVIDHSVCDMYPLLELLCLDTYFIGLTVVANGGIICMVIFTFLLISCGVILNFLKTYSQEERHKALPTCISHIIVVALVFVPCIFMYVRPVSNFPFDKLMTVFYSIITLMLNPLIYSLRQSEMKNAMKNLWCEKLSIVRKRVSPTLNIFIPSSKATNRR
Chain of OR4A5 (Homo sapiens) (Q8NH83 whole entry): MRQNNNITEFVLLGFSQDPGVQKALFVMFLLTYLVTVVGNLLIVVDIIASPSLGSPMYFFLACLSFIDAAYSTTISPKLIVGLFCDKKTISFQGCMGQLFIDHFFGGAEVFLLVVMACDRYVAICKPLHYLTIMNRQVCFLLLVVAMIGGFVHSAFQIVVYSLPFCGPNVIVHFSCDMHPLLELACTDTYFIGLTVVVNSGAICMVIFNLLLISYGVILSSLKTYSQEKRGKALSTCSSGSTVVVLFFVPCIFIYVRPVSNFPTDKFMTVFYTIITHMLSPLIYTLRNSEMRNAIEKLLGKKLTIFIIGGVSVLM
Chain of OR4A47 (Homo sapiens) (Q6IF82 whole entry): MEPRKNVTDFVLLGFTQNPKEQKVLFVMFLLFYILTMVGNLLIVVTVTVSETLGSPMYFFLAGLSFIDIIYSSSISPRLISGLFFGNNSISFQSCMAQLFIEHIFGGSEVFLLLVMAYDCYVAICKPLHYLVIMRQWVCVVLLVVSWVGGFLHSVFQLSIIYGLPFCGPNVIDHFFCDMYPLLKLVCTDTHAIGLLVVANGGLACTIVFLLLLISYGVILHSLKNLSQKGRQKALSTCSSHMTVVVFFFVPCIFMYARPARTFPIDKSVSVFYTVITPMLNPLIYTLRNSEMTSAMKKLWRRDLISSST
Chain of OR4C12 (Homo sapiens) (Q96R67 whole entry): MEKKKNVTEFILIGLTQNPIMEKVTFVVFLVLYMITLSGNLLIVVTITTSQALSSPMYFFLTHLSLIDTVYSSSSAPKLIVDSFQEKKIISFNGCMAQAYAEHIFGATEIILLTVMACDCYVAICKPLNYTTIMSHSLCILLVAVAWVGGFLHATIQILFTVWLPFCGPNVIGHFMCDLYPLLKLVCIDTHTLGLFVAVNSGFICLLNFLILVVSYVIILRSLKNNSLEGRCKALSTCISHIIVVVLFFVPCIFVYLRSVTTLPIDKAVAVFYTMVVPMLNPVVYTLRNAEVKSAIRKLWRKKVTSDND
Chain of OR4C11 (Homo sapiens) (Q6IEV9 whole entry): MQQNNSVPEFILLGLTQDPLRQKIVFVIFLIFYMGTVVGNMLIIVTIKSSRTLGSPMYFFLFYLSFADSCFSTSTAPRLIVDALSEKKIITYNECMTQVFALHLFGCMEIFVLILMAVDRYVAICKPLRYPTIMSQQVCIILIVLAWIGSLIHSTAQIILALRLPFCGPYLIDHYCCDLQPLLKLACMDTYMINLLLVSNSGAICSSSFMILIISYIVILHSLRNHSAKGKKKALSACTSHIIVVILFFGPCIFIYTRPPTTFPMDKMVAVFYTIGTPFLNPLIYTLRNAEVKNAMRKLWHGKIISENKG
Chain of OR4B1 (Homo sapiens) (Q8NGF8 whole entry): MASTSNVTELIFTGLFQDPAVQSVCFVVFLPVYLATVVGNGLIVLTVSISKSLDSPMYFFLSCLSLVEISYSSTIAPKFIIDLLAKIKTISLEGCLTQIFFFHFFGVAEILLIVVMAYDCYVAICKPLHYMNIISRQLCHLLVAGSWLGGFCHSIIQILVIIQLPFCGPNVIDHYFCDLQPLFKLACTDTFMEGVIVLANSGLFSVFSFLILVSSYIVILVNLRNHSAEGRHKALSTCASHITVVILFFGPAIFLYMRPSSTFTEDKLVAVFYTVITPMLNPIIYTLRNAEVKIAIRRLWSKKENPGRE
Chain of OR4A15 (Homo sapiens) (Q8NGL6 whole entry): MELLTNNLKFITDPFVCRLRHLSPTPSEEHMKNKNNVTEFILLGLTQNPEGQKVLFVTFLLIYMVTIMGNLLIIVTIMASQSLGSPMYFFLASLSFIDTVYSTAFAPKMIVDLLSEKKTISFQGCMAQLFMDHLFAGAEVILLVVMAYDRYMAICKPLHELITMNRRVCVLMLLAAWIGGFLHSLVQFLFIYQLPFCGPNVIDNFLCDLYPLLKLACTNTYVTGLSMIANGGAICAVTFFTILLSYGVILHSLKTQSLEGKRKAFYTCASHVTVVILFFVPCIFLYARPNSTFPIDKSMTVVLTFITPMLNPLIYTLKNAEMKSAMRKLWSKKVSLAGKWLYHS
Chain of OR4C15 (Homo sapiens) (Q8NGM1 whole entry): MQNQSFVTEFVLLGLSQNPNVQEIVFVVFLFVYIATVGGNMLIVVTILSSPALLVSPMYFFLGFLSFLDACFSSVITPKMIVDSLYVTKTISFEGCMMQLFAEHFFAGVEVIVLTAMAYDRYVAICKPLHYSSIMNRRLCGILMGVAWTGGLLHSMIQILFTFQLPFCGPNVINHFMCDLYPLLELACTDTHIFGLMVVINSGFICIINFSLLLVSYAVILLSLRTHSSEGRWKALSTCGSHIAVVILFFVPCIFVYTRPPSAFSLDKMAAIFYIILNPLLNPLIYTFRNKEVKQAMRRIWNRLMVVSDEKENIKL
Chain of OR4A8 (Homo sapiens) (P0C604 whole entry): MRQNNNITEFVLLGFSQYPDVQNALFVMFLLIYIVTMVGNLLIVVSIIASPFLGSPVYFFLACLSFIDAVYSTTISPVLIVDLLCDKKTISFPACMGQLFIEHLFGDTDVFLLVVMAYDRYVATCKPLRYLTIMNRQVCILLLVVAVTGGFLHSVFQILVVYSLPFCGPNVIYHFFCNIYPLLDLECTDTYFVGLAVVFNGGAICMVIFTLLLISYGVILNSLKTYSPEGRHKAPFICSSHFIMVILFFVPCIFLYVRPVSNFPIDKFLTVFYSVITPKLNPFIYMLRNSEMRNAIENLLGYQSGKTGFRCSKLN

Cc1c([N+](=O)[O-])c(C)c([N+](=O)[O-])c(C(C)(C)C)c1[N+](=O)[O-]
inactive: all assays above

C=CCOC(=O)Cc1ccccc1
not listed: OR4A8 (Homo sapiens) | OR4C15 (Homo sapiens)
inactive: all other assays above
